Reference: publication PMC5553550 (Nature nanotechnology, 2017)

Assays:
pSmad1/5 = test: Western blot of Smad phosphorylation in C2C12 cells; format: cell-based, mouse
[1] = system: BMP-2 signaling in C2C12 cells; test: BMP-2 induced ALP activity in C2C12 cells; format: cell-based, mouse; details: BMP-2 75 ng/mL, 3 days; for enhancement of BMP-2 induced ALP activity, in words: PA or monosaccharide 25 μM, n = 8
[2] = system: BMP-4 signaling in C2C12 cells; test: BMP-4 induced ALP activity in C2C12 cells; format: cell-based, mouse; details: BMP-4 75 ng/mL, monosaccharide 1 25 μM, 3 days; n = 8
How it was run: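 C2C12 cells were co-treated with BMP-4 (75 ng/mL) and either the glycopeptide amphiphile nanostructure or the free sulfated monosaccharide, each at 25 μM. Osteoblast differentiation was read out as alkaline phosphatase (ALP) activity. Results are reported as mean ± SEM with n = 8.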

[3] = SAXS / cryo-TEM of self-assembly; format: physicochemical; details: cryo-TEM at 25 μM or SAXS
BMP-2 = details: known effect; ref [4],[5]; cited from earlier work
noggin [4] = details: C2C12 cells; ref [5],[41]; cited from earlier work
C2C12 cells = test: Mineralization assay; format: cell-based, mouse; details: BMP-2 100 ng/mL; heparin 0.62 μM (10 μg/mL) or PA 25 μM; 10 days
noggin [5] = test: SPR binding to immobilized noggin; details: heparin 0.01-100 µM or PA 1 10-60 µM; HEPES buffer pH 7.6, 25 °C

Molecule	BMP-2 mediated Smad phosphorylation with LDN-193189 (pSmad1/5; LDN-193189 0.5 μM, BMP-2 75 ng/mL, regardless of heparin or PA 1)	enhancement of BMP-2 induced ALP activity, in words [1]	amplification of BMP-4 signaling (ALP activity) [2]	self-assembly / supramolecular structure [3]	pSmad1/5 accumulation with BMP-2 (pSmad1/5; BMP-2 75 ng/mL, 3 h, heparin 0.62 μM or PA 1 25 μM, n = 3)	pSmad1/5 accumulation without BMP-2 (pSmad1/5; heparin 0.62 μM or PA 1 25 μM, no BMP-2)	half-life of BMP-2 (BMP-2)	effect on noggin activity (noggin [4])	matrix mineralization of C2C12 cells (C2C12 cells)	enhancement of ALP expression vs BMP-2 alone, factor ([1]; normalized to DNA, dose response for heparin and HS)	SPR binding to noggin (noggin [5])
c1ccc2c(-c3cnn4cc(-c5ccc(N6CCNCC6)cc5)cnc34)ccnc2c1 [LDN-193189]	impeded the BMP-2 mediated phosphorylation of Smads										
CC(=O)N[C@H]1[C@H](OCCN=[N+]=[N-])O[C@H](COS(=O)(=O)O)[C@@H](OS(=O)(=O)O)[C@@H]1OS(=O)(=O)O [monosaccharide 1, 2-Azidoethyl 2-acetamido-3,4,6-tri-O-sulfo-2-deoxy-β-D-glycopyranoside]		found this not to be the case	found this not to be the case	absence of any significant supramolecular structure							
Heparin		more potent response than HS			significantly higher relative to that with BMP-2 alone	did not enhance accumulation of pSmad proteins	prolong the half-life of BMP-2	binds and inhibits noggin activity, thereby rescuing BMP signaling and the subsequent ALP expression in C2C12 cells	inhibited BMP-2 (100 ng/mL) dependent mineralization	5	did not observe a strong binding to noggin
